Published values gathered from unrelated publications.
Protocols differ between the studies behind these lines.
CDK2: Cyclin-dependent kinase 2 (CDK2, Homo sapiens, UniProt P24941)
CDK2 with cyclin E: Cyclin-dependent kinase 2, with cyclin E (CDK2, Homo sapiens, UniProt P24941)
CDK2 with cyclin A: Cyclin-dependent kinase 2, with cyclin A (CDK2, Homo sapiens, UniProt P24941)

| SMILES | target | observed | mode | technique | tested at | endpoint | result |
| --- | --- | --- | --- | --- | --- | --- | --- |
| CCC1(CC)NC(=O)c2c(c3ccc(Cl)c(Cl)c3n2C)C1C#N (centres unmarked) | CDK2 | thermal stability |  | DSF | 10 µM | ΔTm | -0.4 °C |
| N#Cc1c(NC(=O)c2cccc3ccccc23)sc2c1CCCC2 | CDK2 with cyclin E | cell-free assay |  |  | 0.5 µM | remaining signal | 89.1% |
| O=C(Nc1cnn(-c2csc(C(=O)NC3COC3)c2)c1)Nc1c(F)cccc1Cl | CDK2 with cyclin A | enzyme activity | inhibitor |  | 5 µM | remaining activity | 93.8% |
| CC(C)[C@H](CO)Nc1nc(Nc2cccc(Cl)c2)c2ncn(C(C)C)c2n1 | CDK2 with cyclin E | cell-free assay |  |  | 0.5 µM | remaining signal | 9.88% |
| CN1CCC2(CC1)NC(=O)c1c(c3ccc(Cl)c(Cl)c3n1C)C2C#N (racemic) | CDK2 | thermal stability |  | DSF | 10 µM | ΔTm | 0.1 °C |
| CS(=O)(=O)CCNCc1ccc(-c2ccc3ncnc(Nc4ccc(OCc5cccc(F)c5)c(Cl)c4)c3c2)o1 | CDK2 with cyclin E | cell-free assay |  |  | 0.5 µM | remaining signal | 98.8% |
| Cn1c2c(c3ccc(Cl)c(Cl)c31)C(C#N)C1(CCOCC1)NC2=O (centres unmarked) | CDK2 | thermal stability |  | DSF | 10 µM | ΔTm | 0 °C |
| Nc1ncnc2occ(-c3ccc(NC(=O)Nc4cc(C(F)(F)F)ccc4F)cc3)c12 | CDK2 | cell-free assay | inhibitor |  | 20 µM | remaining signal | 0.1% |
| N#CCCc1ccc2c(c1)-c1[nH]c3ccc([N+](=O)[O-])cc3c1CC(=O)N2 | CDK2 with cyclin A | cell-free assay |  |  | 0.5 µM | remaining signal | 2.93% |
| C[C@H](NC(=O)c1cnc2n1[C@](C)(Cc1ccc(C#N)cc1)C(=O)N2c1cc(Cl)c(F)c(Cl)c1)C(=O)NC1(c2ccccn2)CC1 | CDK2 | cell-free assay |  | competition with immobilised ligand | 1 µM | remaining binding | 100% |
| Cc1ccc(C(=O)NCc2ccsc2)cc1C#Cc1cn(C(C)C)c2ncnc(N)c12 | CDK2 with cyclin A | enzyme activity | inhibitor |  | 1 µM | activity vs control | 94% |
| Cn1c2c(Cl)c(Cl)ccc2c2cn[nH]c(=O)c21 | CDK2 | thermal stability |  | DSF | 10 µM | ΔTm | 0.6 °C |
| O=C1NC(=O)c2cc(Nc3ccc(F)cc3)c(Nc3ccc(F)cc3)cc21 | CDK2 with cyclin E | cell-free assay |  |  | 0.5 µM | remaining signal | 94.3% |
| C[C@H](c1ccnc(Nc2nc3ccc(-c4cc(N(C)C)ncn4)cc3[nH]2)c1)N1CCN(C(=O)CC(F)(F)F)CC1 | CDK2 | cell-free assay |  | competition with immobilised ligand | 0.1 µM | remaining binding | 100% |
| Cn1c2c(c3ccccc31)C(C#N)C(C)(C)NC2=O (centres unmarked) | CDK2 | thermal stability |  | DSF | 10 µM | ΔTm | -0.1 °C |
| Cc1cc(NC(=O)c2cccc3cc(-c4cccc5[nH]nc(N)c45)ccc23)ccc1F | CDK2 with cyclin E | enzyme activity | inhibitor |  | 0.1 µM | activity vs control | 103% |

| SMILES | target | observed | mode | technique | tested at | endpoint | result |
| --- | --- | --- | --- | --- | --- | --- | --- |
| CN(c1ccnc(CNc2nc(Nc3ccc4c(c3)CC(=O)N4)ncc2C(F)(F)F)n1)S(C)(=O)=O | CDK2 | cell-free assay |  | competition with immobilised ligand | 1 µM | remaining binding | 89% |
| N#CC1c2c([nH]c3c(Cl)c(Cl)ccc23)C(=O)NC12CCCCC2 (racemic) | CDK2 | thermal stability |  | DSF | 10 µM | ΔTm | -0.6 °C |
| Cc1c[nH]c2nccc(Oc3c(F)cc(Nc4cc(Cl)nc(N)n4)cc3F)c12 | CDK2 | cell-free assay |  | competition with immobilised ligand | 0.1 µM | remaining binding | 99% |
| Cc1ccc(NC(=O)c2ccc(C)c(C(F)(F)F)c2)cc1C#Cc1nn(C2CCC(O)CC2)c2ncnc(N)c12 (centres unmarked) | CDK2 with cyclin E | cell-free assay |  |  | 10 µM | remaining signal | 102% |
| CCS(=O)(=O)c1cc2cc(C[C@@](O)(CC(C)(C)c3ccc(F)cc3C(N)=O)C(F)(F)F)[nH]c2cn1 | CDK2 | cell-free assay |  | competition with immobilised ligand | 1 µM | remaining binding | 96% |
| CC(C)c1ccc(NC(=O)c2cccs2)c(-c2nc3ccccc3[nH]c2=O)c1 | CDK2 with cyclin A | enzyme activity | inhibitor |  | 1 µM | activity vs control | 96% |
| COc1cc(/C=C/C(=O)CC(=O)/C=C/c2ccc(O)c(OC)c2)ccc1O | CDK2 with cyclin A | enzyme activity | inhibitor |  | 1 µM | activity vs control | 107% |
| Cc1sc(C(=O)NC2COC2)cc1-n1cc(NC(=O)Nc2c(F)cccc2Cl)cn1 | CDK2 with cyclin E | enzyme activity | inhibitor |  | 10 µM | remaining activity | 106% |
| O=C1Cc2c([nH]c3ccc(Br)cc23)-c2ccccc2N1 | CDK2 with cyclin E | cell-free assay |  |  | 0.5 µM | remaining signal | 51.9% |
| CSc1cccnc1N1CCN(Cc2nc3ccccc3[nH]2)CC1 | CDK2 | cell-free assay |  | competition with immobilised ligand | 1 µM | remaining binding | 95% |
| COc1cc2c(cc1OC)-c1[nH]nc(Nc3cccc(F)c3)c1C2 | CDK2 with cyclin E | cell-free assay |  |  | 0.5 µM | remaining signal | 88.6% |
| CC(C)CC(=O)N1CCc2nc(-c3ccc(Br)cc3)nc(N(C)Cc3ccccc3)c2C1 | CDK2 | cell-free assay |  | competition with immobilised ligand | 0.1 µM | remaining binding | 80% |
| FC(F)(F)Oc1cccc(-c2cnc3ccc(-c4ccncc4)nn23)c1 | CDK2 with cyclin A | enzyme activity | inhibitor | radiometric | 1 µM | activity vs control | 26% |
| O=C(Nc1cnn(-c2csc(C(=O)NC3COC3)c2)c1)Nc1ccccc1Cl | CDK2 with cyclin E | enzyme activity | inhibitor |  | 5 µM | remaining activity | 99% |
| NS(=O)(=O)c1cc(NC(=O)Cc2ccccc2)ccc1Oc1cccc(Cl)c1 | CDK2 | cell-free assay |  | competition with immobilised ligand | 1 µM | remaining binding | 100% |
| COc1cc2c(Nc3ccc(Br)cc3F)ncnc2cc1OCC1CCN(C)CC1 | CDK2 with cyclin E | cell-free assay |  |  | 0.5 µM | remaining signal | 101% |
